Screening results: PubChem BioAssay, Johns Hopkins Ion Channel Center
Sampled rows, rich in hits. Any-hit rate of the full collection: about 3.1%.
KCNK3 inh – human KCNK3 channel inhibition, primary screen. hit rate 0.84% among 340,000. CHO-KCNK3 thallium flux, FluxOR fluorescence; active compounds read low. B-score at 10 µM. O14649;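 active = B-score under library mean minus 4 SD, starting fluorescence ratio at most library mean plus 5 SD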;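 note: more negative B-score means stronger inhibition of thallium flux through KCNK3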
Target sequence (O14649 whole entry, looked up): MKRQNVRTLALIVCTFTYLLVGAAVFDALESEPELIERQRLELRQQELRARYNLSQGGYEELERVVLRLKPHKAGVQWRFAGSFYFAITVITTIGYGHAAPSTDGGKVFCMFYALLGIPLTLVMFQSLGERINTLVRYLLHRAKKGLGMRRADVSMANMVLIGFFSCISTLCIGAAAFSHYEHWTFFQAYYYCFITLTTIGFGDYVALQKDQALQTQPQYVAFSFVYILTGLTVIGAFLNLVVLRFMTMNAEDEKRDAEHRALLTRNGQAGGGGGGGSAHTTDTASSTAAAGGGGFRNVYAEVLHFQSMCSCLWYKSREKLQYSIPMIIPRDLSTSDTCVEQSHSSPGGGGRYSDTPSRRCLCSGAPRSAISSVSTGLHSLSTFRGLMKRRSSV
KCNK9 inh – blocks the human KCNK9 two-pore domain potassium channel. B-score at 10 µM. HEK293 KCNK9, FluxOR thallium flux fluorescence; active compounds read low. hit rate 1.2% among 310,000. AID 488922;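 active = ratio B-score over 3 SD below the library mean, with starting fluorescence within 5 SD of its mean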;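 note: negative B-score means less thallium flux so channel inhibition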
hERG protect – shields human hERG channel from block by proarrhythmic agents; Q12809; CHO-hERG, FluxOR thallium flux, dofetilide IC70 present; activation (rescue from dofetilide block), less the hit threshold, % at 10 µM; hit rate 0.51% among 310,000;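 active = activation above the mean of controls blocked by dofetilide plus 5 SD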;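 note: thallium influx through hERG after potassium depolarization seen as dye fluorescence rise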
KCNQ1 inh – human KCNQ1 channel inhibition; P51787; CHO-K1 KCNQ1, FluxOR thallium flux fluorescence; active compounds read high; B-score at 10 µM; hit rate 1.3% among 310,000; AID 2642;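 active = compounds whose thallium flux B-score, printed positive for inhibition, exceeds three library SD while starting fluorescence stays within three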;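 note: channel opened by potassium depolarization with thallium stimulus after 20 min compound exposure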
KCNQ1 pot – potentiators or activators of human KCNQ1 potassium channel; P51787; CHO-K1 KCNQ1, thallium flux FluxOR fluorescence; active compounds read high; B-score at 10 µM; hit rate 0.35% among 310,000;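 active = fluorescence ratio B-score, a plate-corrected score, at least three library SD, with initial intensity B-score within 5 SD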
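Medium – assay buffer, equal DMSO in all wells · Material – CHO-K1 cell line with stable KCNQ1 potassium channel expression · Signal – kinetic FluxOR thallium fluorescence, 10-s 1-Hz baseline, 110-s post-stimulus read · Compound – single concentration per compound, DMSO matched to controls · Schedule – 37 °C overnight plating, 90-min dark dye load, 20-min compound pretreatment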
KCNQ1 inh valid – human KCNQ1 channel inhibition, validation assay; inhibition, % at 10 µM; hit rate 93% among 1,600; KCNQ1 cell line, FluxOR thallium flux fluorescence; shares compounds with KCNQ1 inh; AID 588353;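 active = primary screen active, with duplicate mean exceeding buffer control mean plus 3 SD of buffer wells, cut at about 28% in these data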
CHO KCNQ1 ctr – activity in parental CHO cells lacking KCNQ1. shares compounds with KCNQ1 inh. parental CHO-K1, FluxOR thallium flux fluorescence ratio; active compounds read low; zero means no signal rise above baseline. fluorescence ratio (Tl flux) at 10 µM. hit rate 21% among 1,600. AID 588366;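 active = mean of duplicate thallium-flux fluorescence ratios in parental host cells more than 5 SD below the buffer control mean, cut at about 0.38 in these data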;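 note: ratio is peak minus minimum fluorescence divided by baseline fluorescence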
KCNQ1 ephys val – confirmation of human KCNQ1 potassium channel inhibitors by electrophysiology. shares compounds with KCNQ1 inh. hit rate 20% among 490. AID 624120. KCNQ1-CHO cells, automated patch clamp current. calls only at 10 µM;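 active = KCNQ1 current drop exceeding 3 SD of negative control wells, seen in both duplicate runs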;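 note: steady state current during a 2 s step from -80 to +40 mV; negative values mean current inhibition and positive values mean potentiation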
KCNQ2 inh – rat KCNQ2 inhibition in KCNQ1 inhibitor specificity screen; shares compounds with KCNQ1 inh; KCNQ2 cells, FluxOR thallium flux fluorescence; inhibition, % at 10 µM; hit rate 71% among 1,600;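 active = mean percent inhibition of the KCNQ2 thallium signal more than 5 SD above the buffer-only control wells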;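 note: KCNQ2 expressed in CHO cells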
KCNQ1-KCNE1 inh – selectivity of KCNQ1 inhibitors: inhibition of human KCNQ1/KCNE1 channel. KCNQ1/KCNE1 cells, FluxOR thallium flux fluorescence. inhibition, % at 10 µM. hit rate 77% among 1,600. AID 652147. shares compounds with KCNQ1 inh;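 active = mean percent inhibition of duplicate wells above the buffer-only control mean plus 3 SD of those controls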
Hits are given with their value; - = inactive; . = no result given; + = active, no number.

SMILES	KCNK3 inh	KCNK9 inh	hERG protect	KCNQ1 inh	KCNQ1 pot	KCNQ1 inh valid	CHO KCNQ1 ctr	KCNQ1 ephys val	KCNQ2 inh	KCNQ1-KCNE1 inh
COc1cccc(C(=O)NCCC2=CCCCC2)c1	-	-	-	-	-	.	.	.	.	.
CCCc1cc(C(=O)N2CCN(C(c3ccccc3)c3ccccc3)CC2)no1	-	-	-	10	-	126	-	-	106%	162%
Cc1ccc(N(C(=O)c2ccco2)C(C(=O)NC2CCCC2)c2ccco2)c(C)c1 (stereo unspecified)	-	-	-	7	-	82	-	.	76%	61%
CC(c1ccon1)N(C)Cc1cn(Cc2ccccc2)nc1-c1ccc2c(c1)OCO2 (stereo unspecified)	-	-	-	6	-	104	-	-	96%	57%
Fc1ccc(-n2cc(-c3ccccc3)c3c(NN4CCOCC4)ncnc32)cc1	-	-	-	-	-	.	.	.	.	.
CCCn1c(=O)c(C(=O)NCCc2ccc(OC)cc2)c(O)c2ccccc21	-	-	-	9	-	93	-	-	91%	77%
CC(=O)N1CCSc2ccc(S(=O)(=O)Nc3ccccc3C)cc21	-	-	-	-	-	.	.	.	.	.
c1ccc(CNc2c3ccccc3nc3ccccc23)cc1	-	-	-	8	-	39.0	-	.	66.0%	48.5%
O=C(c1cc(-c2cccs2)on1)N1CCN(C(c2ccccc2)c2ccccc2)CC1	-	-	-	6	-	99	-	.	103%	126%
CC1CCCN(C(=O)CN(c2ccccc2)S(=O)(=O)c2ccc(F)cc2)C1 (stereo unspecified)	-	.	.	.	.	.	.	.	.	.
CCn1c(/C=C/c2ccc(O)c(O)c2)nc2ccccc2c1=O	-	-	-	7	-	30.5	-	.	-	-
Cn1c(=O)c(N)c2c3c(c(Br)ccc31)C(=O)c1ccccc1-2	-	-	-	21	-	+	0.029	.	-	-
O=C(Nc1ccccc1)Nc1nc(-c2ccc(F)c(F)c2)cs1	-	-	-	6	-	72.0	-	.	83.7%	81.5%
CCOn1c(=O)c(-c2cccc3ccccc23)[n+]([O-])c2ccccc21	-	-	-	-	-	.	.	.	.	.
CCOC(=O)c1c(C)nc2ccc(Cl)cc2c1-c1ccccc1	-	-	-	7	-	122.0	-	-	117.3%	153.5%
COc1ccc(-c2csc(NC(=O)C3CC(=O)N(Cc4ccccc4)C3)n2)cc1OC (stereo unspecified)	-	-	-	6	-	123	-	-	93%	163%
N#Cc1ccccc1NC(=O)C1SC(=Nc2ccccc2)C(C(=O)Nc2ccc(Cl)cc2)=C1N (stereo unspecified)	-	-	-	10	-	112.5	-	-	97.3%	82.0%
COc1ccc(N(CC(=O)NC2CC3CCC2C3)S(=O)(=O)c2ccccc2)cc1Cl (stereo unspecified)	-	-	-	7	-	113.5	-	+	-	125.5%
CCN(CC)c1ccc(/C=C(/C#N)C(=O)NC(C)C)o1	-	-	-	-	-	.	.	.	.	.
Cc1ccc(NC(=O)C(NC2CCCc3ccccc32)c2ccccc2)cc1Cl (stereo unspecified)	-	-	-	6	-	66	0.36	.	100%	99%
Cc1cc2nc3c(=O)n(CCc4ccccc4)c(=O)[nH]c3nc2cc1N	-	-	-	-	-	.	.	.	.	.
CC1CCN(c2nnc(-c3ccccc3)c3ccccc23)CC1	-	-	-	6	-	92	-	-	90%	143%
COc1ccc(Br)cc1/C(C)=N/NC1=NCCN1	-	-	-	-	-	.	.	.	.	.
